Screening results as filed in PubChem.
PglD DTNB – blocks C. jejuni PglD acetyltransferase activity. purified PglD enzyme, DTNB colorimetric CoA detection. inhibition, % at 12.5 µM. hit rate 0.098% among 360,000; in the data active = inhibition above about 16%, passing the limit was not always enough; inconclusive = no clear call, values can overlap the other calls
rRNA inh HTS – inhibits bacterial ribosomal RNA function over humanized ribosomes. GFP signal change (wild-type ribosome), % (concentration not given with the values). E. coli WT GFP vs humanized-ribosome RFP mutants, fluorescence, 24 h; stronger effect = lower value; DMSO median 0, no signal -100. hit rate 1.6% among 350,000. AID 720706;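 active = significant combined selectivity score with lowered wild-type GFP, culture density cut under 30%, mutant RFP and density less affected; inactive = any of these conditions unmet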
Cneo AK release – Cryptococcus neoformans lysis via adenylate kinase release. C. neoformans lysis, adenylate kinase release luminescence, 4 h; normalised: neutral wells 0, clomiphene wells 100. hit rate 0.2% among 360,000. lysis activity, % at 15 µM. AID 651654;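 active = mean lysis activity across replicates of at least 80%, whatever share of replicates individually reach that level; inactive = mean lysis activity below 80%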
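Test system: log-phase Cryptococcus neoformans yeast cells; Quantity: yeast cell density of 5 × 10^6 cells/mL; Buffer or medium: YPD; Doses: single compound concentration per well; Timing: 4 h at 37 °C static, read 1 h later; Measured by: AK luminescence; Read-out basis: lysis from increased AK signal; Control set: Clomiphene as positive control.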
Mot1-301 SUMO – blocks SUMOylation pathway, rescuing yeast Mot1-301 growth; growth rescue, % at 18.8 µM; S. cerevisiae Mot1-301 growth rescue, ATP luminescence, 38.5C; percent above DMSO median, 100 means doubled; hit rate 1% among 320,000;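 active = every valid replicate shows activation above 250% relative to neutral control wells; inactive = the rest, any valid replicate at or below 250%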;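 also: OY570 slx delta 5 strain wells were the positive control but not used for scaling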
CR mimetic SO – yeast age-related superoxide inhibition as caloric restriction mimetic; S. cerevisiae aged cells, superoxide DHE fluorescence; stronger effect = lower value; superoxide response (% of plate mean), % at 10 µM; hit rate 0.18% among 330,000;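 active = superoxide response under a set limit, about three screen SD below normal, cut at about 65% in these data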;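 also: yeast aged for seven days with compound at 30 °C before DHE staining; 100% = average MFI of all compound-treated wells on the plate with controls excluded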
AID977621 – growth inhibition of wild-type GFP E. coli, dose response, H69 mutant RFP, cherry-pick; shares compounds with rRNA inh HTS; E. coli wild-type GFP strain growth, fluorescence, 24 h; activity change, negative = inhibition at 50 µM; 1,900 tested, under 10 active;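 active = Wild-type ribosome reporter drop at least double the humanized mutant ribosome reporter drop, growth loss under a set limit; inconclusive = no clear call, values can overlap the other calls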;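 also: wild-type GFP and H69 mutant RFP strains grown together 50/50 in each well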
AID977628 – growth of wild-type and h24-humanized E. coli strains – h24 mutant RFP vs wild-type GFP, cherry-pick, dose response | shares compounds with rRNA inh HTS | E. coli WT GFP strain growth, fluorescence, 24 h | activity change, negative = inhibition at 50 µM | 1,900 tested, under 10 active | AID 977628;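 active = compound lowering the normal-ribosome reporter at least twice as much as the humanized-ribosome reporter, growth loss under a set limit; inconclusive = no clear call, values can overlap the other calls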;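 also: wild-type GFP and h24 humanized RFP strains co-cultured 1 to 1 per well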
The depositor's hits bear a star; ? = inconclusive; · = not tested or not shown; ! = repeats disagree. Hits are enriched below; roughly 2.2% of the tested compounds scored in any of these assays.

SMILES	PglD DTNB	rRNA inh HTS	Cneo AK release	Mot1-301 SUMO	CR mimetic SO	AID977621	AID977628
C[C@H](CO)N1C[C@H](C)[C@@H](CN(C)S(C)(=O)=O)Oc2cc(C#CCN(C)C)ccc2S1(=O)=O	0.0	0.2	3.1	·	·	·	·
C[C@@H]1CN([C@H](C)CO)C(=O)Cc2cc(NC(=O)CCN3CCOCC3)ccc2O[C@@H]1CN(C)Cc1ccccc1	0.8	3.6	-0.5	·	·	·	·
CNC(=O)C[C@H]1CC[C@@H]2[C@@H](COc3ccc(NC(=O)Nc4ccc(F)c(F)c4)cc3C(=O)N2C)O1	-3.9	-19.9*	-5.7	·	·	·	?
CN(C)CC(=O)N[C@@H]1CC[C@@H](CCNC(=O)Nc2ccc(Cl)cc2)O[C@H]1CO	-0.4	-27.6*	-2.1	·	·	·	?
COC(=O)c1sc(C(C)(C)C)cc1CS(=O)(=O)c1ccc(Cl)cc1	·	-30.6*	·	10.1	106.8	1.61	-3.78
O=C(CNC(=O)c1ccco1)N/N=C/c1c[nH]c2ccccc12	-4.5	3.9	0.4	·	104.9	·	·
Cc1ccc(S(=O)(=O)N(C)C[C@H]2Oc3ccc(NC(=O)NC4CCCCC4)cc3CC(=O)N([C@H](C)CO)C[C@@H]2C)cc1	-0.4	-1.0	0.8	·	·	·	·
C[C@@H]1CN([C@@H](C)CO)C(=O)c2cc(C#C[C@@H](C)O)cnc2O[C@@H]1CN(C)C(=O)c1ccccc1	-2.9	4.8	-2.3	·	·	·	·
CN1CCN(C(=O)C[C@@H]2C[C@@H]3c4cc(NC(=O)Nc5ccccc5F)ccc4O[C@@H]3[C@@H](CO)O2)CC1	2.5	1.0	69.9	·	·	·	·
O=C(NCCc1ccccc1)C1CCN(C(=O)c2ccc([N+](=O)[O-])cc2)CC1	·	10.0	·	1.7	91.7	·	·
O=c1[nH]c2cc([N+](=O)[O-])ccc2c2ccccc12	·	-12.6*	·	·	·	-1.99	?
CC(C)CNc1nc(S(=O)(=O)c2ccccc2)c(Cl)s1	0.6	-40.0*	-0.8	-10.6	96.4	?	-9.25
Cc1cc(OCC(=O)N(Cc2ccco2)C2CCS(=O)(=O)C2)ccc1Cl (stereo not given)	4.7	-18.9*	1.8	-0.2	101.6	?	·
CN(C[C@H]1N[C@@H](CO)[C@H]1c1ccc(C2=CCCCC2)cc1)S(C)(=O)=O	0.7	3.4	-0.3	·	·	·	·
CC(c1ccc(F)cc1)n1c(-c2ccc3ccccc3n2)n[nH]c1=S (stereo not given)	-1.8	-32.1*	32.1	127.6	76.5	-4.68	·
CCc1nc(C)cc2c1sc1ccccc12	4.7	-6.7	-2.5	7.6	101.0	·	·
C[C@H]1CN([C@@H](C)CO)C(=O)c2cc(NC(=O)Cn3cnnn3)ccc2O[C@H]1CN(C)CC1CCCCC1	-2.2	-0.4	52.1	·	·	·	·
C[C@@H]1CN([C@H](C)CO)C(=O)c2cc(NC(=O)Nc3ccccc3)ccc2O[C@@H](C)CCCCO[C@H]1CN(C)C(=O)NC1CCCCC1	·	2.2	·	·	·	·	·
Cc1noc(C)c1NC(=O)Nc1ccc2c(c1)C(=O)N([C@@H](C)CO)C[C@@H](C)[C@@H](CN(C)C(=O)Nc1ccc3c(c1)OCO3)OCCCC[C@@H](C)O2	3.8	-1.3	1.2	·	·	-0.24	?
O=C(Nc1cccc2c1CCCC2)c1ccco1	·	-21.0*	·	-32.1	120.7	-9.16	-11.3
CCc1cc2c(nc1CC)CCCN2Cc1ccc(Br)cc1	·	-25.6*	·	·	·	-3.32	·
Fc1ccc(-c2nc3ccc(Cl)cn3c2Cc2cccc(Cl)c2)cc1	2.3	-20.9*	2.3	·	·	8.16	-16.6
CCc1cccc(NC(=O)c2ccc3c(=O)n4c(nc3c2)CCCCC4)c1	-1.6	-18.6*	-5.8	119.7	81.2	-13.8	-5.34
CCOC(=O)c1cc2nc(-c3ccccc3)cc(C)n2n1	1.4	-29.0*	3.0	90.8	92.1	-19.2	?
COC(=O)c1ccsc1NC(=O)c1ccco1	-3.0	8.1	-4.5	-14.0	95.2	·	·
SMILES	PglD DTNB	rRNA inh HTS	Cneo AK release	Mot1-301 SUMO	CR mimetic SO	AID977621	AID977628
CO[C@H]1CN(C)C(=O)c2ccc(NS(C)(=O)=O)cc2OC[C@H](C)N(Cc2cncnc2)C[C@@H]1C	·	2.5	·	·	·	·	·
Cc1cccc(NC(=O)COc2cccc3c2CCNC3=O)c1	-0.2	-18.5*	-0.4	·	·	-9.71	-10.4
CN(C(=O)CN1C(=O)NC2(CCc3ccccc32)C1=O)C1CCCCC1 (stereo not given)	1.5	-13.2*	0.9	-15.0	93.5	?	-13.6
C[C@@H]1CCCCO[C@@H](CN(C)Cc2ccc(Cl)c(Cl)c2)[C@H](C)CN([C@@H](C)CO)C(=O)c2cc(NC(=O)Nc3ccc(C(F)(F)F)cc3)ccc2O1	0.4	-1.1	1.0	·	·	·	·
COC(=O)c1ccc(OCC(=O)c2ccccc2OC)cc1	2.9	-23.4*	-0.9	-4.9	91.2	3.19	-7.02
Cc1ccc(S(=O)(=O)N(C)C[C@H]2Oc3c(NC(=O)c4cc(C)nn4C)cccc3C(=O)N([C@H](C)CO)C[C@H]2C)cc1	3.4	1.3	-0.1	·	·	·	·
CC1(C)N=C(c2ccccc2)C(=O)N1	0.7	·	-0.4	-21.6	100.4	·	·
CCNC(=O)C[C@H]1CC[C@H](NS(=O)(=O)c2ccc(F)cc2)[C@@H](CO)O1	-2.1	-3.1	58.2	·	·	·	·
CC(C)NC(=O)N(C)C[C@H]1Oc2ccc(NC(=O)CCCCCC(=O)Nc3ccccc3N)cc2CC(=O)N([C@H](C)CO)C[C@H]1C	1.5	5.2	-14.9	·	·	·	·
Cc1cccc(-c2ccc([C@H]3[C@H]4CN(S(=O)(=O)c5ccccc5C)CCCCN4[C@H]3CO)cc2)c1	-1.1	2.8	-0.5	·	·	-2.8	?
C[C@@H]1CN([C@@H](C)CO)C(=O)Cc2cc(NC(=O)Nc3cccc4ccccc34)ccc2O[C@H]1CN(C)C(=O)Nc1ccc(F)cc1	-1.6	-1.1	-1.5	·	·	·	·
CN(CCOc1ccccc1)S(=O)(=O)c1ccccc1C#N	-3.4	-22.1*	-1.6	65.9	113.3	-14.5	-18.7
CC1CCC2(CC1)SCC(=O)N2c1ccc(F)cc1 (stereo not given)	·	-19.1*	·	-4.7	105.5	-3.03	-8.17
Cc1ccc2nc(-c3ccc(Cl)cc3)c(Cc3ccccc3C(F)(F)F)n2c1	-4.9	-15.7*	-0.9	·	·	-2.29	-2.83
O=C(NCc1ccccc1)C1C(=O)Nc2ccccc2C(=O)N1c1ccc2c(c1)OCCO2 (stereo not given)	·	-17.3*	·	·	·	3.71	-3.78
C=CCN(c1ccccc1)S(=O)(=O)c1cccc2cccnc12	·	-24.2*	·	-7.8	75.8	2.26	·
C=C(C)Cn1c(=O)c2c(nc3n2CC(C)CN3Cc2ccccc2)n(C)c1=O (stereo not given)	-26.4	-23.8*	-4.5	3.4	115.9	-15.6	?
O=C(Nc1ccc(Cl)cc1)N1C[C@H]2[C@@H](c3ccccc31)[C@@H](CO)N2C(=O)c1ccccn1	-3.5	-23.2*	-3.9	·	·	-6.29	·
O=[N+]([O-])c1cccc(C(=Nc2ccccc2Cl)NO)c1	2.5	·	15.3	-6.9	96.6	·	·
Cc1noc(C)c1NC(=O)Nc1ccc2c(c1)C(=O)N([C@@H](C)CO)C[C@@H](C)[C@H](CN(C)C(=O)Nc1ccc3c(c1)OCO3)OCCCC[C@H](C)O2	-2.5	-1.8	-0.9	·	·	1.31	?
